Experimental data taken from ChEMBL document CHEMBL2046340, “Naphthoquinones from Onosma paniculata induce cell-cycle arrest and apoptosis in melanoma Cells” (J Nat Prod, 2012).
Active and inactive are the calls of the source. No cut-off for these calls is given here.

Key:
[1] = Cytotoxicity against human WM35 cells after 72 hrs by XTT assay; format: functional, cell-based; conditions: WM35, 72 h
Outline: (§1)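 Melanoma lines (SBcl2, WM35, WM9, WM164) kept in RPMI 1640 with 2 mM glutamine and 2% FBS, 37 °C, 5% CO2. Plated at 5000 cells/well overnight and treated 72 h across at least eight concentrations (freshly diluted from DMSO; vehicle 0.5% DMSO). XTT absorbance read after 1.5 h. IC50 from four-parameter logistic curves; two passages in triplicate, six experiments, mean ± SEM.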

[2] = test system: MRC5; assay: Selectivity ratio of IC50 for human MRC5 cells to IC50 for human CCRF-CEM cells
Outline: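 The ratio uses XTT viability IC50s from a 72 h exposure. MRC-5 fibroblasts were grown in MEM and CCRF-CEM cells in RPMI 1640, both with 10% FBS; both were seeded at 10 000 cells/well. XTT was read after 1.5 h (MRC-5) or 4 h (CCRF-CEM). IC50s came from four-parameter logistic fits over at least eight concentrations, six independent experiments.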

[3] = Cytotoxicity against human SBcl2 cells after 72 hrs by XTT assay; format: functional, cell-based; conditions: SBcl2, 72 h; outline: as §1
[4] = test system: U-251; assay: Cytotoxicity against human U251 cells after 72 hrs by XTT assay; format: functional, cell-based; conditions: U-251, 72 h
Outline: (§2)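 U251 glioblastoma and HCT 116 colon cells grown in high-glucose DMEM with 2 mM glutamine and 10% FBS. 5000 cells/well attached overnight, then received at least eight concentrations for 72 h (0.5% DMSO vehicle). XTT read 1.5 h after addition. IC50 by four-parameter logistic fit; two passages × three wells, six independent experiments, mean ± SEM.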

[5] = Cytotoxicity against human WM9 cells after 72 hrs by XTT assay; format: functional, cell-based; conditions: WM9, 72 h; outline: as §1
[6] = test system: CCRF-CEM; assay: Cytotoxicity against human CCRF-CEM cells after 72 hrs by XTT assay; format: functional, cell-based
Outline: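 CCRF-CEM leukaemia cells in RPMI 1640 with 2 mM glutamine and 10% FBS, 37 °C, 5% CO2. Seeded at 10 000 cells/well and exposed for 72 h to at least eight concentrations, freshly diluted from DMSO into medium (vehicle 0.5% DMSO). XTT with electron coupling reagent was read after 4 h. IC50 came from a four-parameter logistic fit over two passages × three wells; six independent experiments.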

[7] = Cytotoxicity against human WM164 cells after 72 hrs by XTT assay; format: functional, cell-based; conditions: WM164, 72 h; outline: as §1
[8] = test system: MDA-MB-231; assay: Cytotoxicity against human MDA-MB-231 cells after 72 hrs by XTT assay; format: functional, cell-based; conditions: MDA-MB-231, 72 h
Outline: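 MDA-MB-231 breast cancer cells, RPMI 1640 with 2 mM glutamine and 10% FBS, 37 °C in 5% CO2. Seeded at 5000 cells/well, adhered overnight, then 72 h exposure over at least eight concentrations with 0.5% DMSO vehicle. XTT readout after 1.5 h. Four-parameter logistic IC50 from two passages each in three wells; mean ± SEM of six experiments.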

[9] = test system: HCT-116; assay: Cytotoxicity against human HCT116 cells after 72 hrs by XTT assay; format: functional, cell-based; conditions: HCT-116, 72 h; outline: as §2
[10] = test system: MRC5; assay: Cytotoxicity against human MRC5 cells after 72 hrs by XTT assay; format: cell-based; conditions: MRC5, 72 h
Outline: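 MRC-5 lung fibroblasts in MEM with 2 mM glutamine and 10% FBS. Seeded at 10 000 cells/well, attached overnight, then treated 72 h with at least eight concentrations (DMSO stock diluted in medium, 0.5% DMSO vehicle). XTT was added and read 1.5 h later. IC50 came from a four-parameter logistic curve; two passages × triplicate wells, six independent experiments, mean ± SEM.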

[11] = Cell cycle arrest in human SBcl2 cells assessed as increase of cells accumulation at S phase at IC50 after 12 to 72 hrs using propidium iodide staining by FACS analysis; format: functional, cell-based
Outline: (§3)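 Melanoma lines were kept in RPMI 1640 with 2 mM L-glutamine, 2% FBS and penicillin/streptomycin at 37 °C under 5% CO2. Cells were exposed for 12–72 h, with 0.5% DMSO vehicle controls, then trypsinized. 5 × 10^5 cells were fixed in ice-cold 70% EtOH for 10 min at 4 °C, washed in PBS and stained with PI/RNase A for 15 min at 37 °C. Phases were read by flow cytometry; n = 3 means.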

[12] = test system: WM164; assay: Induction of apoptosis in human WM164 cells assessed as increased accumulation at sub-G1 phase at IC50 after 24 […]
[13] = test system: WM9; assay: Induction of morphological changes in human WM9 cells assessed as less density and round shape phenotype with fewer dendrites of cells at IC50 after 24 to 48 hrs; format: functional, cell-based
[14] = test system: WM35; assay: Induction of morphological changes in human WM35 cells assessed as less density and round shape phenotype with fewer dendrites of cells at IC50 after 24 to 48 hrs; format: functional, cell-based
[15] = Induction of apoptosis in human WM9 cells assessed as accumulation at sub-G1 phase at IC50 after 24 […]
[16] = Cell cycle arrest in human WM35 cells assessed as increase of cells accumulation at S phase at IC50 after 12 to 72 hrs using propidium iodide staining by FACS analysis; format: functional, cell-based; outline: as §3
[17] = test system: SBcl2; assay: Induction of morphological changes in human SBcl2 cells assessed as less density and round shape phenotype with fewer dendrites of cells at IC50 after 24 to 48 hrs; format: functional, cell-based
[18] = Cell cycle arrest in human WM9 cells assessed as accumulation at G2/M phase at IC50 after 12 to 72 hrs using propidium iodide staining by FACS analysis; format: functional, cell-based; outline: as §3
[19] = test system: SBcl2; assay: Induction of apoptosis in human SBcl2 cells assessed as accumulation at sub-G1 phase at IC50 after 24 […]
[20] = Cell cycle arrest in human WM164 cells assessed as accumulation at G2/M phase at IC50 after 12 to 72 hrs using propidium iodide staining by FACS analysis; format: functional, cell-based; outline: as §3
[21] = Induction of apoptosis in human WM35 cells assessed as accumulation at sub-G1 phase at IC50 after 24 […]
[22] = test system: WM164; assay: Induction of morphological changes in human WM164 cells assessed as less density and round shape phenotype with fewer dendrites of cells at IC50 after 24 to 48 hrs; format: functional, cell-based

SMILES | IC50 [1] [µM] | Ratio IC50 [2] | IC50 [3] [µM] | IC50 [4] [µM] | IC50 [5] [µM] | IC50 [6] [µM] | IC50 [7] [µM] | IC50 [8] [µM] | IC50 [9] [µM] | IC50 [10] [µM] | further results
CC(C)=CC[C@@H](OC(=O)CC(C)(C)O)C1=CC(=O)c2c(O)ccc(O)c2C1=O [BETA-HYDROXYISOVALERYLSHIKONIN] | 13 | 6 | 8.3 | 23.6 | 12.7 | 0.6 | 30.9 | 4.6 | 4.1 | 3.9 | 
CC(=O)O[C@H](CC=C(C)C)C1=CC(=O)c2c(O)ccc(O)c2C1=O [ACETYLSHIKONIN] | 30.7 | 2.6 | 13 | 15.9 | 23.5 | 1 | 71.5 | 11.3 | 9 | 2.6 | 
CC[C@]1(O)C[C@@H]2CN(CCc3c([nH]c4ccccc34)[C@@](C(=O)OC)(c3cc4c(cc3OC)N(C)[C@H]3[C@@](O)(C(=O)OC)[C@H](OC(C)=O)[C@]5(CC)C=CCN6CC[C@]43[C@@H]65)C2)C1 [VINBLASTINE] | 0.0035 |  | 0.011 | 0.0081 | 0.015 | 0.0094 | 0.0042 | 0.031 | 0.0087 | 0.024 | 
CC(C)=CC[C@@H](OC(=O)C=C(C)C)C1=CC(=O)c2c(O)ccc(O)c2C1=O [DIMETHYLACRYLSHIKONIN] | 2.3 | 1.3 | 1.1 | 30.8 | 2.7 | 1.9 | 8.3 | 23.2 | 20 | 2.4 | Activity [11]: Active; Activity [12]: 20%; Activity [13]: Active; Activity [14]: Active; Activity [15]: 20%; Activity [16]: Active; Activity [17]: Active; Activity [18]: Active; Activity [19]: 20%; Activity [20]: Active; Activity [21]: 20%; Activity [22]: Active
